For orientation: AUC means the area under the concentration-time curve, a measure of exposure. The term ED50 denotes the dose at which the effect has come halfway, by size or by number of responders. One may read the IC50 as the midpoint of a concentration-inhibition curve.

Data set [1] in a line: PK study was carried to determine the relative absorption ranking in rat. Conditions: plasma, read-out: Cp max. The format is ADME, organism-based.
The species named for data set [2] is Rattus norvegicus. Put plainly: PK study was carried to determine AUC (area under curve) value in rat. The arrangement: concentration or dose not given beside the values. The format is ADME, organism-based. The settings on record: in vivo. The essentials: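 Three rats dosed at 1 mg/kg, either orally as a methylcellulose suspension or iv as a solution in N-methylpyrrolidone. Blood sampled at intervals over 24 h and assayed for compound. Results averaged, n = 3.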

In data set [3] the target is T1, Tumor necrosis factor (Mus musculus) (UniProt P06804).
T1 sequence (whole entry): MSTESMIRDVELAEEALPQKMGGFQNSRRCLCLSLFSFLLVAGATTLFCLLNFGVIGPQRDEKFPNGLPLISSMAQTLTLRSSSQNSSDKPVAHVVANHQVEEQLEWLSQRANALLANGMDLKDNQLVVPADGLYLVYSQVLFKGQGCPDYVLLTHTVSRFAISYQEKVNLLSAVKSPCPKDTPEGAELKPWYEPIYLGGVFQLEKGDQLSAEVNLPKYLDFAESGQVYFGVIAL
Nature of the data set: Effective dose against LPS-stimulated Tumor necrosis factor, alpha release in mice dosed orally, 30 min prior to LPS challenge (0.1 mg/kg, ip). The format is functional, organism-based. The gist of the method:
(§1)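 Balb/c mice dosed orally 30 min before ip LPS (0.1 mg/kg). Serum TNFα measured 90 min after LPS. Means, n = 3.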

Another data set has as its target MAP kinase p38 (Mus musculus, UniProt P47811+O08911+Q9WUI1+Q9Z1B7). Nature of the data set: Inhibition of murine Mitogen-activated protein kinase p38. The format is protein assay. The essentials:
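Mouse p38 enzyme, 40 ng/well, run for 1 h at room temperature. ATF-2 (50 µg/mL) coated on plates as substrate. Buffer: 25 mM Hepes pH 7.7, 25 mM MgCl2, 2 mM DTT, 1 mM sodium orthovanadate, 100 µM ATP. Phospho-ATF-2 detected with a rabbit phospho-specific antibody, then a europium-labelled anti-rabbit secondary, read by DELFIA fluorescence. Mean ± SEM, n = 3.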

Data set [4] concerns Rattus norvegicus. Nature of the data set: Effective dose for suppressing paw swelling in an in vivo SCW (streptococcal cell wall) induced arthritis model in Lewis rat; value ranges from 10-30. The format is functional.
In data set [5] the target is T1, Tumor necrosis factor (Mus musculus). Put plainly: Effective dose against LPS-stimulated Tumor necrosis factor, alpha release in mice dosed orally, 30 min prior to LPS challenge (0.1 mg/kg, ip); value ranges from 3-10. The format is functional, organism-based. The gist of the method: as §1

Regarding `COCCCNc1nccc(-c2[nH]c([C@H]3OC[C@@](C)(C(=O)NCCOC)CO3)nc2-c2ccc(F)cc2)n1`, in data set [1], the Cmax was found to be 0.089 µg/mL. The same molecule returned an AUC in the data set filed under Rattus norvegicus [2] of 0.138 µg·h/mL. In data set [3], this molecule came in with an ED50 of 5 mg/kg. For the same molecule, the IC50 on MAP kinase p38 was found to be 127 nM.
For the molecule `CN1CCN(C(=O)[C@]2(C)CO[C@@H](c3nc(-c4ccc(F)cc4)c(-c4ccnc(NCC5CC5)n4)[nH]3)OC2)CC1`, the Cmax in data set [1] was 0.221 µg/mL. Further, the AUC in the data set filed under Rattus norvegicus [2] turned out to be 0.541 µg·h/mL. For the same molecule, the median effective dose (ED50) was found to be 10 mg/kg in data set [3] and 30 mg/kg in the data set on Rattus norvegicus [4]. The molecule further came in with an IC50 against MAP kinase p38 of 4 nM.
For `C[C@]1(C(=O)NC2CC2)CO[C@H](c2nc(-c3ccc(F)cc3)c(-c3ccnc(NCC4CC4)n3)[nH]2)OC1`, the Cmax in data set [1] turned out to be 0.091 µg/mL. In the data set filed under Rattus norvegicus [2], this molecule came in with an area under the curve (AUC) of 0.288 µg·h/mL. For the same molecule, the ED50 in data set [3] came to 5 mg/kg. At MAP kinase p38, this molecule displayed an IC50 of 5 nM.
As to `C=CCNc1nccc(-c2[nH]c([C@H]3OC[C@@](C)(C(=O)NCCOC)CO3)nc2-c2ccc(F)cc2)n1`, the Cmax in data set [1] came out at 0.095 µg/mL. In addition, the AUC in the data set listed under Rattus norvegicus [2] worked out at 0.169 µg·h/mL. Also, the 50% effect level in data set [3] (ED50) was put at a dose of 0.2 mg/kg. In addition, the IC50 against MAP kinase p38 is given as 62 nM.
Taken in the same sequence, the figures for `COCCNc1nccc(-c2[nH]c([C@H]3OC[C@@](C)(C(=O)NCC4CC4)CO3)nc2-c2ccc(F)cc2)n1` were 0.062 µg/mL, 0.121 µg·h/mL, 3 mg/kg and 47 nM.
Taken in the same sequence, the figures for `CCCNC(=O)[C@]1(C)CO[C@@H](c2nc(-c3ccc(F)cc3)c(-c3ccnc(NCCCOC)n3)[nH]2)OC1` were 0.27 µg/mL, 0.738 µg·h/mL, 6 mg/kg and 6 nM.
For `CS(=O)(=O)O.C[C@]1(C(=O)N2CCOCC2)CO[C@H](c2nc(-c3ccc(F)cc3)c(-c3ccncc3)[nH]2)OC1`, the Cmax in data set [1] is 0.277 µg/mL. The AUC in the data set listed under Rattus norvegicus [2] turned out to be 0.628 µg·h/mL. The molecule also showed an IC50 on MAP kinase p38 of 110 nM.
Take `CC(C)NC(=O)[C@]1(C)CO[C@@H](c2nc(-c3ccc(F)cc3)c(-c3ccnc(NCC4CC4)n3)[nH]2)OC1`: the Cmax in data set [1] amounted to 0.141 µg/mL. Besides, the AUC in the data set filed under Rattus norvegicus [2] was 0.412 µg·h/mL. Besides, the ED50 in data set [3] is 0.7 mg/kg. On MAP kinase p38, this molecule gave an IC50 of 12 nM.
`C[C@]1(C(=O)N2CCOCC2)CO[C@H](c2nc(-c3ccc(F)cc3)c(-c3ccncc3)[nH]2)OC1` [listing 1 of 2 here] yielded an ED50 in data set [5] of 10 mg/kg.
In the case of `CN(C)C(=O)[C@]1(C)CO[C@@H](c2nc(-c3ccc(F)cc3)c(-c3ccnc(NCC4CC4)n3)[nH]2)OC1`, the Cmax in data set [1] was 0.029 µg/mL. In addition, the AUC in the data set listed under Rattus norvegicus [2] came out at 0.276 µg·h/mL. The molecule further gave an ED50 in data set [3] of 9 mg/kg. On MAP kinase p38, this molecule showed an IC50 of 6 nM.
For `CCCNC(=O)[C@]1(C)CO[C@@H](c2nc(-c3ccc(F)cc3)c(-c3ccnc(NCc4ccco4)n3)[nH]2)OC1`, in data set [1], the Cmax worked out at 0.039 µg/mL. In the data set listed under Rattus norvegicus [2], the AUC worked out at 0.257 µg·h/mL. The IC50 on MAP kinase p38 is listed as 6 nM.
In the case of `C[C@]1(C(=O)N2CCOCC2)CO[C@H](c2nc(-c3ccc(F)cc3)c(-c3ccncc3)[nH]2)OC1` [listing 2 of 2 here], the Cmax in data set [1] worked out at 0.06 µg/mL. For the same molecule, the AUC in the data set filed under Rattus norvegicus [2] is 0.247 µg·h/mL.
Turning to `CN(C)C(=O)[C@]1(C)CO[C@@H](c2nc(-c3ccc(F)cc3)c(-c3ccnc(NCc4ccccn4)n3)[nH]2)OC1`, in data set [1], the Cmax worked out at 0.11 µg/mL. Further, the AUC in the data set listed under Rattus norvegicus [2] stood at 0.529 µg·h/mL. The molecule further yielded an ED50 in data set [3] of 8 mg/kg. Moreover, the concentration for half-maximal inhibition (IC50) against MAP kinase p38 is 4 nM.

These data come from ChEMBL document CHEMBL1135434, “An algorithm-directed two-component library synthesized via solid-phase methodology yielding potent and orally bioavailable p38 MAP kinase inhibitors” (J Med Chem, 2002).
